Data reported in ChEMBL document CHEMBL4014306, “Pyrazolopyrimidines as Potent Stimulators for Transient Receptor Potential Canonical 3/6/7 Channels” (J Med Chem, 2017).
Activity calls are given as the source filed them. No cut-off for these calls is given here.

Legend:
Type in all cases: cell-based
[1] = target: T1, Short transient receptor potential channel 5 (Homo sapiens) (UniProt Q9UL62); experiment: Agonist activity at human TRPC5 expressed in HEK293 cells assessed as induction of membrane depolarization at 33 uM measured for 2.5 mins by FLIPR membrane potential dye-based fluorescence assay
T1 sequence (whole entry): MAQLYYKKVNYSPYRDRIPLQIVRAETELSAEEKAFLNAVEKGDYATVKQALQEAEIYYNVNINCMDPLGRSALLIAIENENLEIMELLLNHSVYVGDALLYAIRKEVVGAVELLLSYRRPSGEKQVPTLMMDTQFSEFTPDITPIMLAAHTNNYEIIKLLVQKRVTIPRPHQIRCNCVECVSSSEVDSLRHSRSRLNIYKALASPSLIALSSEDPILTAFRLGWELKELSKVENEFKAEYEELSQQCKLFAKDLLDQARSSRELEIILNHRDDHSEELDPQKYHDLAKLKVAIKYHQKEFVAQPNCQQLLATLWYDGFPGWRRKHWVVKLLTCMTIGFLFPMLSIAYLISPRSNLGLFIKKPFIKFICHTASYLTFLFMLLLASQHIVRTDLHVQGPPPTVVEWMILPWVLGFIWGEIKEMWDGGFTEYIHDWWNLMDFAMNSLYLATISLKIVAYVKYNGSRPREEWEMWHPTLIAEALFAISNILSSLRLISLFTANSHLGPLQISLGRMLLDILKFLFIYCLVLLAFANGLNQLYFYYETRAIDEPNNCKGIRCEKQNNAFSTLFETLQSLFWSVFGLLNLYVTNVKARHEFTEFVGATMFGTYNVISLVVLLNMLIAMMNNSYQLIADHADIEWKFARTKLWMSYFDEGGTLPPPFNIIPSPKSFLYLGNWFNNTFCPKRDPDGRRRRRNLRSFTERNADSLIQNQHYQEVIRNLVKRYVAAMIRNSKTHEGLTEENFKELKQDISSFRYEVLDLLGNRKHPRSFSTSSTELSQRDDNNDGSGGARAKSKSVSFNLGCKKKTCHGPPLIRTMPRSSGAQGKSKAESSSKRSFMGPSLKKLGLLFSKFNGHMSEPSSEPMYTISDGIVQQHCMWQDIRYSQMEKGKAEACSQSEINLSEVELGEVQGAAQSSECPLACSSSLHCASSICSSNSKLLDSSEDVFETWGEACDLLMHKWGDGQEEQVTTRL

[2] = target: T2, Short transient receptor potential channel 6 (Mus musculus, UniProt Q61143); experiment: Agonist activity at mouse TRPC6 expressed in HEK293 cells co-expressing Gq11-PLCbeta fused M5 receptor assessed as increase in intracellular calcium level measured for 2.5 mins by Fluo-8-AM dye-based fluorescence assay; settings: read-out: EC50
T2 sequence (Q61143 whole entry): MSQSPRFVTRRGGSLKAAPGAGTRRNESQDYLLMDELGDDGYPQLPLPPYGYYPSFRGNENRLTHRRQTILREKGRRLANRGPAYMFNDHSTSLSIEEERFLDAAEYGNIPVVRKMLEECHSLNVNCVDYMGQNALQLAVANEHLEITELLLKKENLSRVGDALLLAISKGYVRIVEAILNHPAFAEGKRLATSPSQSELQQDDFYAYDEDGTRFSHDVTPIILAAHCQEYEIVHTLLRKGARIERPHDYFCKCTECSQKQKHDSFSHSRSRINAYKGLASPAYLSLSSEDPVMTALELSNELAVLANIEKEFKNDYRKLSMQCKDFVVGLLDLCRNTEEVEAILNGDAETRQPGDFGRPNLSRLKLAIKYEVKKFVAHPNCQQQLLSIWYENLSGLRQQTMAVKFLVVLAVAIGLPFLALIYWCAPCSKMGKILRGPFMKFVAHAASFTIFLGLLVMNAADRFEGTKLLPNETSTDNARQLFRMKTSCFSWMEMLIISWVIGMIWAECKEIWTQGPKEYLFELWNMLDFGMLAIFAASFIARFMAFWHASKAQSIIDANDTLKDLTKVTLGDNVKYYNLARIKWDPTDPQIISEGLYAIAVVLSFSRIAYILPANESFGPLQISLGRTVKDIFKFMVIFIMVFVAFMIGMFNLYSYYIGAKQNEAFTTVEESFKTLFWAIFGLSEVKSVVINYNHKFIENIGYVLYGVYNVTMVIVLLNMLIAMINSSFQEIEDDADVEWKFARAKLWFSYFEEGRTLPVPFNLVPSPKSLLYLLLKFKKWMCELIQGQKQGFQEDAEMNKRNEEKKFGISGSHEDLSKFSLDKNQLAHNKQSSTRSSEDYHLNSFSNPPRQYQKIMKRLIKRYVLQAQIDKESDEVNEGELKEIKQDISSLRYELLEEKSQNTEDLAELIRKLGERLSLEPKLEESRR

[3] = target: T3, Short transient receptor potential channel 4 (Mus musculus, UniProt Q9QUQ5); experiment: Antagonist activity at mouse TRPC4beta expressed in HEK293 cells co-expressing MOR decrease in DAMGO-evoked intracellular calcium level by Fluo-8-AM dye-based fluorescence assay
T3 sequence (Q9QUQ5 whole entry): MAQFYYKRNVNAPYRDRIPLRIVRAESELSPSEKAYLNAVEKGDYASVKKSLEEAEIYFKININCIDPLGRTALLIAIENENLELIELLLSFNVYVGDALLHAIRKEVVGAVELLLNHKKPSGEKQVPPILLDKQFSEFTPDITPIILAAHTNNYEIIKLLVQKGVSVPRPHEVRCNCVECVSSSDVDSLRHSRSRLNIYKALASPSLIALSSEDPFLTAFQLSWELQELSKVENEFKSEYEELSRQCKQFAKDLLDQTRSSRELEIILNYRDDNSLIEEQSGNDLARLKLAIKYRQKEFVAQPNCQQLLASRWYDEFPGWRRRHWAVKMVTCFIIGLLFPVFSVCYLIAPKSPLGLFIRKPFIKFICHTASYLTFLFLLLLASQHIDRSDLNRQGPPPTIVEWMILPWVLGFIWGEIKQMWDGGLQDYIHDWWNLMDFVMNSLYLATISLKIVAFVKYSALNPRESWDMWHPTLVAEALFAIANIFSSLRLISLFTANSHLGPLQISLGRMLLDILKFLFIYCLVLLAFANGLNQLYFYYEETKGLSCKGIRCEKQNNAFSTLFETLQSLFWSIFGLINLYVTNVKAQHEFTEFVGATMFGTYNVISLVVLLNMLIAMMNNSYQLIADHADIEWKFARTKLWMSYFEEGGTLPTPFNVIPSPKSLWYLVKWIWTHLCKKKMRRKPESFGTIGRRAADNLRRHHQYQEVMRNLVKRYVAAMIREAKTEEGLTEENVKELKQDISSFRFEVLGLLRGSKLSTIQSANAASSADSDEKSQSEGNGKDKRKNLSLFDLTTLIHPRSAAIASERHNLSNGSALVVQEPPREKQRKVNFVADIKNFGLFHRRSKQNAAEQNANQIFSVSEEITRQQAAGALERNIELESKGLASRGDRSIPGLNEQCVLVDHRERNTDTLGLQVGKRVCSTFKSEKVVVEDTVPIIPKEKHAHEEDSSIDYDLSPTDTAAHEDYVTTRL
Procedure, shortened: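 MOR/TRPC4β HEK293 cells loaded with Ca2+ dye. Compound given before 1 μM DAMGO. IC50 estimated from one experiment in triplicate.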

Structure (SMILES)	Activity [1]	EC50 [2] [µM]	IC50 [3]
CCOC(=O)N1CCC(c2cc(O)n3nc(C)c(-c4ccc(F)cc4)c3n2)CC1	inactive	4.66	Not Active
Cc1nn2c(O)cc(C3CCN(C(=O)OCc4ccccc4)CC3)nc2c1-c1ccc(Cl)cc1	inactive	7.79	Not Active
Cc1nn2c(O)cc(C3CCN(C(=O)OCc4ccccc4)CC3)nc2c1-c1ccc(F)cc1	inactive	3.91	Not Active
CCOC(=O)N1CCC(c2cc(O)n3nc(C)c(-c4ccc(C(F)(F)F)cc4)c3n2)CC1	inactive	–	Not Active
